According to ChEMBL document CHEMBL1145117, “Structures and cytotoxic properties of trichoverroids and their macrolide analogues produced by saltwater culture of Myrothecium verrucaria” (J Med Chem, 2003):

Key:
NCI-H125 = experiment: Selectivity was evaluated against human ZH125 lung non small cell carcinoma cell lines-CEM lymphocytic leukemia cell lines at a concentration of 550 ug/mL; type: functional
Method in brief: (§1)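 Disk diffusion soft agar colony formation assay with zone units read for murine L1210, C38 and CFU-GM (bone marrow) cells and for human H116, H125 and CEM cells. Selectivity is the zone-unit difference between the paired cell lines. A solid tumor minus leukemia or normal difference above 250 units counts as solid tumor selective.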

MC-38 [1] = experiment: Selectivity was evaluated against Murine tumor ZC38 colon adenocarcinoma cell lines- ZL1210 lymphocytic leukemia cell lines at a concentration of 550 ug/mL; type: functional, Mus musculus; method in brief: as §1
RXF 393 = experiment: In vitro antitumor activity against renal RXF 393 tumor cell lines; type: functional, cell-based, Homo sapiens; conditions: Homo sapiens, RXF 393
COLO 205 = experiment: In vitro antitumor activity against colon COLO 205 tumor cell lines; type: functional, cell-based, Homo sapiens; conditions: Homo sapiens, COLO 205
HL-60 = experiment: In vitro antitumor activity against leukemia HL-60(TB) tumor cell lines; type: functional, cell-based, Homo sapiens; conditions: Homo sapiens, HL-60
[2] = Selectivity was evaluated against human ZH116 colon cell lines-CEM lymphocytic leukemia cell lines at a concentration of 550 ug/mL; type: functional; method in brief: as §1
SK-MEL-2 = experiment: In vitro antitumor activity against melanoma SK-MEL-2 tumor cell lines; type: functional, cell-based, Homo sapiens; conditions: Homo sapiens, SK-MEL-2
CCRF-CEM = experiment: In vitro antitumor activity against leukemia CCRF-CEM tumor cell lines; type: functional, cell-based, Homo sapiens; conditions: Homo sapiens, CCRF-CEM
NCI-H522 = experiment: In vitro antitumor activity against NSCL NCI-H522 tumor cell lines; type: functional, cell-based, Homo sapiens; conditions: Homo sapiens, NCI-H522
NCI-H226 = experiment: In vitro antitumor activity against NSCL NCI-H226 tumor cell lines; type: functional, cell-based, Homo sapiens; conditions: Homo sapiens, NCI-H226
HCT-15 = experiment: In vitro antitumor activity against colon HCT-15 tumor cell lines; type: functional, cell-based, Homo sapiens; conditions: Homo sapiens, HCT-15
MDA-N = experiment: In vitro antitumor activity against breast MDA-N tumor cell lines; type: functional, cell-based, Homo sapiens; conditions: Homo sapiens, MDA-N
MDA-MB-435 = experiment: In vitro antitumor activity against breast MDA-MB-435 tumor cell lines; type: functional, cell-based, Homo sapiens; conditions: Homo sapiens, MDA-MB-435
MOLT-4 = experiment: In vitro antitumor activity against leukemia MOLT-4 tumor cell lines; type: functional, cell-based, Homo sapiens; conditions: Homo sapiens, MOLT-4
A498 = experiment: In vitro antitumor activity against renal A498 tumor cell lines; type: functional, cell-based, Homo sapiens; conditions: Homo sapiens, A498
HCT-116 = experiment: In vitro antitumor activity against colon HCT116 tumor cell lines; type: functional, cell-based, Homo sapiens; conditions: Homo sapiens, HCT-116
MCF7 = experiment: In vitro antitumor activity against breast MCF-7 tumor cell lines; type: functional, cell-based, Homo sapiens; conditions: Homo sapiens, MCF7
MC-38 [3] = experiment: Selectivity was evaluated against murine tumor ZC38 colon adenocarcinoma cell lines- ZCFU-GM normal bone marrow cell lines at a concentration of 550 ug/mL; type: functional, Mus musculus; method in brief: as §1
M14 = experiment: In vitro antitumor activity against melanoma M14 tumor cell lines; type: functional, cell-based, Homo sapiens; conditions: Homo sapiens, M14
Homo sapiens = organism: Homo sapiens; experiment: Concentration giving 500 zone units against H116 colon tumor cell lines; type: functional
Method in brief: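 Disk diffusion soft agar colony formation assay on human H116 colon tumor cells. Each sample was applied to a disk as 15 µL, and activity was read as zone units. The value is the sample concentration that gave 500 zone units.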

L1210 = experiment: Selectivity was evaluated murine tumor against ZL1210 lymphocytic leukemia cell lines- ZCFU-GM normal bone marrow cell lines at a concentration of 550 ug/mL; type: functional, Mus musculus; method in brief: as §1
A549 = experiment: In vitro antitumor activity against NSCL A549/ATCC tumor cell lines; type: functional, cell-based, Homo sapiens; conditions: Homo sapiens, A549
UACC-62 = experiment: In vitro antitumor activity against melanoma UACC-62 tumor cell lines; type: functional, cell-based, Homo sapiens; conditions: Homo sapiens, UACC-62
786-0 = experiment: In vitro antitumor activity against renal 786-0 tumor cell lines; type: functional, cell-based, Homo sapiens; conditions: Homo sapiens
[4] = Activity relative to compound 3 (set to 1.0) was evaluated against H116 colon tumor cell lines; type: functional, Homo sapiens
Method in brief: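 Disk diffusion soft agar colony formation assay on human H116 colon tumor cells, with 15 µL of sample applied to a disk and zone units read. Relative activity = (dilution required for 500 zone units × 100)/(mg/mL), normalised to a reference compound set at 1.0.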

C/C1=C\C(=O)OC[C@]23CC[C@](C)(O)[C@H]4C[C@@]5(O)[C@H](O[C@H]42)[C@H](O)[C@@H](OC(=O)/C=C\C=C\[C@@H]2O[C@H](C1)O[C@H]2C)[C@]35C [Miophytocen C]
-350 zone unit: Selectivity (MC-38 [1])
550 µg/mL: Concentration (Homo sapiens)
> 10 µM: IC50 (RXF 393) | IC50 (COLO 205) | IC50 (HL-60) | IC50 (SK-MEL-2) | IC50 (CCRF-CEM) | IC50 (NCI-H522) | IC50 (NCI-H226) | IC50 (HCT-15) | IC50 (MDA-N) | IC50 (MDA-MB-435) | IC50 (MOLT-4) | IC50 (A498) | IC50 (HCT-116) | IC50 (MCF7) | IC50 (M14) | IC50 (A549) | IC50 (UACC-62) | IC50 (786-0)
1: Relative activity [4]
-50 zone unit: Selectivity (NCI-H125) | Selectivity [2] | Selectivity (MC-38 [3])
300 zone unit: Selectivity (L1210)
